Experimental findings from ChEMBL document CHEMBL2203099, “Identification of a crucial amino acid in the helix position 6.51 of human tachykinin neurokinin 1 and 3 receptors contributing to the insurmountable mode of antagonism by dual NK₁/NK₃ antagonists” (J Med Chem, 2012) are described below.

Where a SMILES comes first, the peptide text is derived from it. [ ]: non-standard residue; d: D form. NMeF = CN[C@@H](Cc1ccccc1)C(=O)O

Assay [1] deals with Neuromedin-K receptor (Homo sapiens, UniProt P29371, H316F). Description: Agonist activity at human NK3 H316F mutant expressed in HEK293 cells assessed as [3H]IP accumulation after 45 mins. The format is functional, cell-based. In a few lines: (§1)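 Human NK3 (WT or point mutant) transiently transfected into HEK293 cells and labeled with 5 μCi/mL myo-[³H]inositol. Assay buffer HBSS/20 mM HEPES pH 7.4 with 8 mM LiCl. [MePhe⁷]NKB at 0.01 nM–1 μM for 45 min at 37 °C. Lysis in 20 mM formic acid; [³H]IP captured on yttrium silicate SPA beads. EC50 and Hill slope from a four-parameter fit. Emax given as % of the WT fitted maximum from the same day.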
Sequence of Neuromedin-K receptor (Homo sapiens, UniProt P29371, H316F) (P29371 whole entry H316F): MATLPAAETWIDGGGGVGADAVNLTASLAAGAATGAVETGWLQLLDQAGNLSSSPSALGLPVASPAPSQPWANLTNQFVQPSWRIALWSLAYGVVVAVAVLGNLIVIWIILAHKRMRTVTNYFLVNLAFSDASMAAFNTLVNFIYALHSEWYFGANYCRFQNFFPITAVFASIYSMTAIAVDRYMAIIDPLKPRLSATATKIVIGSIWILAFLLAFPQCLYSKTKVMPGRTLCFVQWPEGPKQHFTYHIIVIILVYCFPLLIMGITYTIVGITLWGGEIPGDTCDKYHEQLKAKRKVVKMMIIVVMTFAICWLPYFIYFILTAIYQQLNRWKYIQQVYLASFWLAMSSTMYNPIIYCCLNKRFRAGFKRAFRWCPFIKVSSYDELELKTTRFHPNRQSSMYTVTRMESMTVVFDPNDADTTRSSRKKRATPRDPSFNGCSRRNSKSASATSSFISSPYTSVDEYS

The next assay has as its target Substance-P receptor (Homo sapiens, UniProt P25103). Description: Binding affinity at human NK1 receptor.
Assay [2] deals with T1, Neuromedin-K receptor (Homo sapiens, UniProt P29371).
T1 sequence (P29371 whole entry): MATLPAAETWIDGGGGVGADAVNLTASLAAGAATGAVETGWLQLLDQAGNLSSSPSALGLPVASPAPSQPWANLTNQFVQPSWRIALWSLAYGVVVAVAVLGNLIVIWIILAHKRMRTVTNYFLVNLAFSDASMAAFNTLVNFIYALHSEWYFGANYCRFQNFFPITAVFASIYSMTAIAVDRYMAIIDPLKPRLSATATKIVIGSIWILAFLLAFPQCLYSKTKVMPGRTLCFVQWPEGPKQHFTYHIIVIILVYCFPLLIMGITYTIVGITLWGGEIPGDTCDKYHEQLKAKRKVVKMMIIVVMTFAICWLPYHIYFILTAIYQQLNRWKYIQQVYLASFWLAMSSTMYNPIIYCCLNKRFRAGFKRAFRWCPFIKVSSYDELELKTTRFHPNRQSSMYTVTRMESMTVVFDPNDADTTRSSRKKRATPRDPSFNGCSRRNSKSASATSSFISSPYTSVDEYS
Briefly: Agonist activity at wild type human NK3 receptor expressed in HEK293 cells assessed as [3H]IP accumulation after 45 mins. The class given is functional, cell-based. In a few lines:
as §1

Assay [3] concerns the target Neuromedin-K receptor (Homo sapiens, UniProt P29371, Y247A). Description: Agonist activity at human NK3 Y247A mutant expressed in HEK293 cells assessed as [3H]IP accumulation after 45 mins. The class given is functional, cell-based. In a few lines:
as §1

The target in assay [4] is Neuromedin-K receptor (Homo sapiens, UniProt P29371, Y247W). Briefly: Agonist activity at human NK3 Y247W mutant expressed in HEK293 cells assessed as [3H]IP accumulation after 45 mins. The class given is functional, cell-based. In a few lines: as §1
Sequence of Neuromedin-K receptor (Homo sapiens, UniProt P29371, Y247W) (P29371 whole entry Y247W): as the sequence (P29371 whole entry H316F) above, with Y247W, F316H counted along it
The target of assay [5] is Neuromedin-K receptor (Homo sapiens, UniProt P29371, Y247F). Description: Agonist activity at human NK3 Y247F mutant expressed in HEK293 cells assessed as [3H]IP accumulation after 45 mins. The format is functional, cell-based. In a few lines: as §1
Sequence of Neuromedin-K receptor (Homo sapiens, UniProt P29371, Y247F) (P29371 whole entry Y247F): as the sequence (P29371 whole entry H316F) above, with Y247F, F316H counted along it
In assay [6] the target is Neuromedin-K receptor (Homo sapiens, UniProt P29371, H316W). Description: Agonist activity at human NK3 H316W mutant expressed in HEK293 cells assessed as [3H]IP accumulation after 45 mins. The class given is functional, cell-based. In a few lines: as §1
Sequence of Neuromedin-K receptor (Homo sapiens, UniProt P29371, H316W) (P29371 whole entry H316W): as the sequence (P29371 whole entry H316F) above, with F316W counted along it

Sequence of Substance-P receptor (P25103 whole entry): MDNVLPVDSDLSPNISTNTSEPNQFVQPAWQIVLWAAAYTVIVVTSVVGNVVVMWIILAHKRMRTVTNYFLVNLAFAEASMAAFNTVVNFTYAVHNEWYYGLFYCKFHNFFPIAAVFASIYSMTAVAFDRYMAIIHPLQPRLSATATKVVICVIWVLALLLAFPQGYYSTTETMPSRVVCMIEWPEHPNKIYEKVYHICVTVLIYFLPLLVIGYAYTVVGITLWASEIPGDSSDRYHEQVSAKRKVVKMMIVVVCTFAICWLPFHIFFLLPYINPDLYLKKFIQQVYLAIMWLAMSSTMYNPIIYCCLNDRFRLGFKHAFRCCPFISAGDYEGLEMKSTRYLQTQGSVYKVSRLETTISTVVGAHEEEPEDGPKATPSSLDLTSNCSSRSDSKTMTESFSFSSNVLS
Sequence of Neuromedin-K receptor (Homo sapiens, UniProt P29371, Y247A) (P29371 whole entry Y247A): as the sequence (P29371 whole entry H316F) above, with Y247A, F316H counted along it

On to `CSCC[C@H](NC(=O)[C@H](CC(C)C)NC(=O)CNC(=O)[C@H](Cc1ccccc1)N(C)C(=O)[C@H](Cc1ccccc1)NC(=O)[C@H](Cc1ccccc1)NC(=O)[C@H](CC(=O)O)NC(=O)[C@H](Cc1cnc[nH]1)NC(=O)[C@H](CCSC)NC(=O)[C@@H](N)CC(=O)O)C(N)=O` (H-DMHDFF[NMeF]GLM-NH2), for which the EC50 result on Neuromedin-K receptor [1] was “Not Active”; at Neuromedin-K receptor [2] it was 0.71 nM; on Neuromedin-K receptor [3] it was “Not Active”; at Neuromedin-K receptor [4], “Not Active”; on Neuromedin-K receptor [5], 2.22 nM; at Neuromedin-K receptor [6] it was 3.48 nM. At Substance-P receptor, the inhibition constant Ki is over 10000 nM.
